A selection: hits, their analogues and other compounds. The true share with any hit is near 1.8%.
CHRM5 agonist = human M5 muscarinic receptor agonists, primary screen, CHO-K1 cells, Fluo-8 calcium fluorescence | CHO-K1 hM5 cells; 0% DMSO wells, 100% maximal acetylcholine response | activation, % at 3 µM | 360,000 compounds, 0.19% hits | AID 624037, 2012;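 active means activation above the run's mean over test compounds plus 3 SD, cut at about 23% in these data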;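 further: signal is peak over basal fluorescence ratio across the kinetic read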
Target sequence (P08912 whole entry, looked up): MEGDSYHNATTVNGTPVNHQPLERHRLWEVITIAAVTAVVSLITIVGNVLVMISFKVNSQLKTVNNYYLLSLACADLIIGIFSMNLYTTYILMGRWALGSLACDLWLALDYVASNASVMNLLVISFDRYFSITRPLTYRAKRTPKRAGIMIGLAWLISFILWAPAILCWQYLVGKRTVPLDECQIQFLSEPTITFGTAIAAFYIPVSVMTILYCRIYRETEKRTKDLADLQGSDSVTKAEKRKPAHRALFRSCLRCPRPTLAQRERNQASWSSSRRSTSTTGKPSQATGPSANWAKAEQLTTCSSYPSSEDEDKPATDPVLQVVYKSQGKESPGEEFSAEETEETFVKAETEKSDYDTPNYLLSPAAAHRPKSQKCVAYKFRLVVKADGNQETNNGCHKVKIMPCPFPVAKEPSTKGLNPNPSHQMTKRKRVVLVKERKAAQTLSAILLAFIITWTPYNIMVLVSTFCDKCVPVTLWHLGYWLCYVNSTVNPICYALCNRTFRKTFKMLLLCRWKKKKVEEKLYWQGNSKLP
CHRM5 antagonist = human M5 muscarinic receptor antagonists, primary screen, CHO cells, Fluo-8 calcium fluorescence. Muscarinic acetylcholine receptor M5 (Homo sapiens), P08912. CHO-hM5 cells, ACh EC80. inhibition, % at 3 µM. 360,000 compounds, 0.59% hits. AID 624040, 2012;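 active means inhibition above a per-plate cutoff, the mean of that plate's test compounds plus 3 SD, cut at about 27% in these data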;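 further: 0% = acetylcholine EC80 with DMSO and 100% = DMSO without agonist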
M4 antag = human M4 muscarinic receptor antagonists, primary screen, CHO cells, Fluo-8 calcium fluorescence; Muscarinic acetylcholine receptor M4 (Homo sapiens), P08173; CHO-hM4 cells, ACh EC80; inhibition, % at 3 µM; 360,000 compounds, 0.73% hits; AID 624125, 2012;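 active means inhibition above its plate's cutoff, the mean inhibition of sample wells plus 3 SD, cut at about 27% in these data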;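 further: 0% = acetylcholine EC80 with DMSO and 100% = DMSO without agonist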
CHRM5 PAM = human M5 muscarinic receptor positive allosteric modulators, primary screen, CHO-K1 cells, Fluo-8 calcium fluorescence; Muscarinic acetylcholine receptor M5 (Homo sapiens), P08912; CHO-K1 hM5, ACh EC20 PAM; 0% = ACh EC20, 100% = ACh EC100; activation, % at 3 µM; 360,000 compounds, 0.3% hits; AID 624038, 2012;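 active means activation above the run cutoff, the mean activation of all test compounds plus 3 SD, cut at about 18% in these data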
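Assay system: CHO-K1 hM5 cells / Incubation: Fluo-8 loading 80 min at 37 °C plus 30 min room temperature / Technique: Fluo-8 calcium dye fluorescence, kinetic read / Repeats: single replicate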
CHRM4 agonist = human M4 muscarinic receptor agonists, primary screen, CHO-K1 cells, Fluo-8 calcium fluorescence. CHO-K1 hM4/Gqi5; vehicle 0%, full acetylcholine response 100%. 360,000 compounds, 0.14% hits. activation, % at 3 µM. Muscarinic acetylcholine receptor M4 (Homo sapiens), P08173;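 active means activation above the run mean over all test wells plus 3 SD, cut at about 32% in these data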;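 further: peak over basal fluorescence ratio per well then scaled between controls; 0% = DMSO wells and 100% = acetylcholine at EC100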
CHRM4 PAM = human M4 muscarinic receptor positive allosteric modulators, primary screen, CHO-K1 cells, Fluo-8 calcium fluorescence | activation, % at 3 µM | AID 624126, 2012 | CHO-K1 hM4/Gqi5, ACh EC20; 0% = ACh EC20, 100% = maximal ACh | 360,000 compounds, 0.4% hits;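 active means activation above its plate's cutoff, the mean activation of sample wells plus 3 SD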
Active calls of the source: *.

SMILES	CHRM5 agonist	CHRM5 antagonist	M4 antag	CHRM5 PAM	CHRM4 agonist	CHRM4 PAM
S=C1N(c2ccccc2)C(c2ccc(Br)cc2)N2CCCN12 (stereo unspecified)	-19	38*	79*	-37	-1	-55
Cc1cccc2cc(-c3ccccc3)c(-c3ccccc3)c[n+]12	-6	12	38*	-14	0	-34
CN(C)C(CNC(=O)CCNS(=O)(=O)c1ccccc1C(F)(F)F)c1ccccc1 (stereo unspecified)	0	-2	-7	3	2	9
CC(C)C(=O)Nc1ccc(C(=O)Nc2ccc(S(=O)(=O)N3CCOCC3)cc2)cc1	-2	4	-1	6	1	-3
CN(CC(=O)Nc1ccc(N2CCOCC2)cc1)CC(=O)Nc1cccc(C#N)c1	3	5	-1	6	6	23*
Nc1nonc1C(=O)NCCNCc1ccccc1OCc1ccccc1F	2	2	5	-2	11	-10
O=C(Nc1ccnn1C1CCN(C(=O)c2cccc(C(F)(F)F)c2)CC1)C1CC1	-3	11	-8	1	2	21*
COc1cc(Cl)c(C)cc1NC(=O)c1ccccc1-n1cnnn1	-3	17	-7	0	2	0
COc1ccccc1C(=O)COC(=O)c1cc([N+](=O)[O-])ccc1N1CCOCC1	-4	10	-13	-7	4	1
Cc1cc2c(c(=O)n1CC1CCCO1)C(c1ccc3c(c1)OCO3)C(C#N)=C(N)O2 (stereo unspecified)	-2	-2	2	8	0	15
O=C(CN1C(=O)C2CC=CCC2C1=O)NCC(=O)Nc1ccc(F)c(F)c1 (stereo unspecified)	-2	4	10	6	0	-3
CCN(CC)CCN(C(=O)c1ccc2ccccc2c1)c1nc2ccc(F)cc2s1	-6	1	-7	1	1	18*
Cc1c(C(=O)N(Cc2nccn2C)C(C)C)oc2c(F)cccc12	-4	10	-16	-1	1	4
CC1(C)CC2CC(C)(CN2S(=O)(=O)c2ccccc2[N+](=O)[O-])C1 (stereo unspecified)	-1	6	-7	-3	-1	-1
CN1c2ccccc2SC2C(c3ccccc3)=NOC21 (stereo unspecified)	1	-4	-2	4	0	4
COc1ccc(S(=O)(=O)N2CCCCCC2)cc1C(=O)NCc1ccccc1Cl	0	-2	-3	-1	0	26*
O=C(NCc1ccccn1)C(=O)N/N=C/c1ccccc1O	-4	-3	47*	4	-1	-8
C/C=C/c1ccc(OCC(=O)Nc2cc(S(=O)(=O)N3CCOCC3)ccc2N2CCCC2)c(OC)c1	-4	3	-13	0	1	2
COc1ccc(-n2nc(C(=O)NCC(=O)NCCCN3CCCCCC3)c3ccccc3c2=O)cc1Cl	-12	0	32*	6	1	-21
Cc1noc(C)c1COc1ccc(C(=O)NCCc2ccccn2)cc1	-2	2	-15	9	5	29*
CCOc1nc(NC2CCCC2)nc(N2CCC(C)CC2)n1	-1	4	2	-5	-2	-2
CC(=O)C[C@@H](O)CC(=O)[C@H]1OC(=O)CC/C=C\Cc2ccccc21	0	18	5	-9	1	4
Cc1cccc(C=Nc2ccc3c4c(cccc24)CC3)c1O	34*	24	26	-9	23	-12
CCc1nnc(NC(=O)CCN2C(=O)/C(=C/c3cc(OC)c(OC)c(OC)c3)SC2=S)s1	-3	-11	-28	4	2	15*
O=S(=O)(Nc1cccc2cccnc12)c1ccccc1	-2	15	42*	1	2	-9
SMILES	CHRM5 agonist	CHRM5 antagonist	M4 antag	CHRM5 PAM	CHRM4 agonist	CHRM4 PAM
CCC(CC)N1CCN(S(=O)(=O)c2ccc(OC)cc2)CC1	-7	-2	-10	21*	0	-1
COc1ccc(OC)c(-c2csc(NC(=O)Cc3ccccc3F)n2)c1	-3	8	54*	-2	0	-20
COC(=O)c1c(-c2ccccc2)csc1N	-1	0	12	2	3	-5
Cc1scc(C(=O)NCc2ccco2)c1-c1ccccc1	-3	-7	-6	4	0	42*
O=C(Oc1ccc(Br)cc1C(=S)N1CCCC1)c1ccccc1F	-5	9	-11	-11	1	-6
CC[C@H](C)Cc1cn([C@@H](CCCCNC(=O)OC(C)(C)C)C(=O)NCCCCCCCCCCC(=O)N2CCN(C(=O)OC(C)(C)C)CC2)nn1	-2	9	28*	-21	25	-15
COc1ccc(C(=O)C2CCCN(C3Cc4ccccc4C3)C2)cc1OC (stereo unspecified)	-10	11	29*	-11	1	-18
C=CCN1C(=O)N(c2ccccc2)C(=O)C1CC(=O)Nc1ccc(OC)cc1 (stereo unspecified)	0	0	-6	6	0	0
COc1ccc(N2CC(C(=O)N3CCN(c4ccccc4)CC3)CC2=O)cc1 (stereo unspecified)	-4	31*	4	-13	1	0
COc1ccccc1-c1nnc(Nc2nc3c(OC)cccc3s2)o1	1	24	35*	-3	3	-6
O=C(NCC1COCCO1)c1cc(COc2c(F)cccc2F)on1 (stereo unspecified)	-4	-2	4	2	1	4
COc1ccc(N2C(=O)c3ccc(C(=O)Nc4ccccc4O)cc3C2=O)cc1	2	20	-5	-3	0	4
COC(=O)[C@H](Cc1ccccc1)NC(=O)NCCc1ccc(S(N)(=O)=O)cc1	0	2	-1	0	0	-3
O=S1(=O)CCS(=O)(=O)C1c1ccccc1	8	-8	16	20*	0	-1
c1ccc(-c2noc(-c3cccc4ccccc34)n2)cc1	-1	4	-10	8	0	16*
CC1CCCCN1C(=O)CSc1nc(N)cc(=O)[nH]1 (stereo unspecified)	-2	-5	10	4	1	3
